Screening data as filed in PubChem BioAssay.
This is a sample that favours compounds with a hit; in the whole collection about 1.8% have one here.
NPY-Y2 PAM-ag: potentiators or agonists of human neuropeptide Y receptor Y2; 0.45% of 220,000 active; activation, % at 3.6 µM; P49146; AID 1359; cells expressing NPY-Y2, potentiator/agonist read-out; in the data active = activation above about 27%;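 also: cells stimulated with NPY near EC25 plus isoproterenol at EC100; 0% = vehicle plus submaximal agonist and 100% = vehicle plus saturating agonist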
Target sequence (P49146 whole entry, looked up): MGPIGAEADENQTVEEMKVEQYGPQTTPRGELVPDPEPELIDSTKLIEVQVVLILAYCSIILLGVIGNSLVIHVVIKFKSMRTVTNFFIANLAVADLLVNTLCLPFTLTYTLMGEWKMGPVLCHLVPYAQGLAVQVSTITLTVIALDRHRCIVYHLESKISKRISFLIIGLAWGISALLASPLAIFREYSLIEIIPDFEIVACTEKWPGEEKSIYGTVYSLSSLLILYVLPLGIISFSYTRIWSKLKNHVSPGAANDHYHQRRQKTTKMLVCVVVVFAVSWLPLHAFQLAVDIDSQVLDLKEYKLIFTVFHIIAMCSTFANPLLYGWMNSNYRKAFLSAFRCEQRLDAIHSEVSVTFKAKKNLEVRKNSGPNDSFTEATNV
NPY Y2 blocker: NPY-Y2 (human) receptor antagonism; inhibition, % at 2.7 µM; 0.99% of 140,000 active; NPY-Y2 expressing cells, antagonist mode;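 also: 0% = vehicle with agonist challenge and 100% = reference antagonist with challenge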
NPY-Y1 PAM-ag: potentiates or activates human NPY-Y1 receptor | P25929 | NPY-Y1 expressing cells, potentiator/agonist activation | activation, % at 3.6 µM | 0.37% of 220,000 active; in the data active = activation above about 33%, passing the limit was not always enough;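 also: cells stimulated with NPY at EC10 then isoproterenol at EC100; 0% = low agonist plus stimulus and 100% = saturating agonist plus stimulus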
NPY Y1 blocker: NPY-Y1 (human) receptor antagonism; P25929; HEK293-CNG Y1 cells, membrane potential fluorescence; NPY at EC95, then isoproterenol; 1% of 200,000 active; AID 1040; inhibition, % at 3.6 µM;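 active = inhibition above the campaign mean inhibition of all tested compounds plus 3 SD, cut at about 20% in these data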;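 also: 0% = DMSO wells given NPY plus isoproterenol and 100% = isoproterenol alone without NPY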
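Assay system: HEK293 Y1/CNG channel cell line; Doses: single compound dose of 3.6 µM, 0.4% DMSO; Timing: dye 3 h, compound 60 min room temperature, stimulation 45 min; Technique: Membrane-potential fluorescent dye readout; Measure: % inhibition of NPY effect.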
NPY-Y1 ant conf: confirmation of human neuropeptide Y receptor Y1 antagonists | AID 1254 | shares compounds with NPY Y1 blocker | HEK293-CNG NPY-Y1, membrane potential fluorescence, cAMP; NPY challenge against isoproterenol-raised cAMP | 21% of 1,200 active | inhibition, % at 3.6 µM; in the data active = inhibition above about 20%;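 also: 0% = vehicle with agonist plus stimulus and 100% = stimulus alone without agonist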
NPY-Y2 antag ct: antagonizes human NPY-Y2, counter-screen to NPY-Y1 antagonists. shares compounds with NPY Y1 blocker. HEK293 NPY-Y2 CNG membrane potential fluorescence, antagonism; cells given NPY, then isoproterenol. inhibition, % at 3.6 µM. 28% of 1,200 active. AID 1255;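 also: 0% = DMSO with agonist challenge and 100% = reference antagonist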
The depositor's hits bear a star; · = not tested or not shown. Rule as the data show it, unless noted: active = inhibition above about 17%; inactive = the rest.

SMILES	NPY-Y2 PAM-ag	NPY Y2 blocker	NPY-Y1 PAM-ag	NPY Y1 blocker	NPY-Y1 ant conf	NPY-Y2 antag ct
COc1ccc(CCN(Cc2cccs2)S(=O)(=O)c2ccc(S(=O)(=O)N3CCCCCC3)cc2)cc1OC	-5	5	-25	9	·	·
CN1CCN(S(=O)(=O)c2cccc(C(=O)N(c3ccccn3)C3CCCCC3)c2)CC1	-7	0	16	-3	·	·
Cc1ccc2nc3c(c(C(=O)O)c2c1)CCC3	-2	8	-38	22*	5	11
CCOC(=O)c1ccc(NC(=S)NNC(=O)C2(C)CC2(Cl)Cl)cc1 (configuration not stated)	-3	4	-10	2	·	·
c1ccc2c(c1)CC/C2=N/Nc1nc2ccccc2[nH]1	-11	·	-37	26*	20*	21*
CC(C)CC(COCc1cccc(Cl)c1)N1CCN(C(=O)c2ccc(C(F)(F)F)cc2)CCC1=O (configuration not stated)	-3	13	-9	27*	14	7
Cc1cc(C(=O)N2CCc3c([nH]c4ccccc34)C2c2cccc(Cl)c2)nn1C (configuration not stated)	-19	·	-18	36*	20	61*
CC1Cc2ccccc2N1C(=S)NC(=O)c1ccc(Cl)cc1Cl (configuration not stated)	1	7	-18	25*	1	3
COc1cccc(-n2nnc3c(=O)n(Cc4ccccc4F)cnc32)c1	-10	12	-48	30*	9	7
O=C(CN(c1ccc(Br)cc1)S(=O)(=O)c1ccc(Cl)c([N+](=O)[O-])c1)NCCc1ccccc1	1	·	7	-5	·	·
CCCOc1ccc(S(=O)(=O)NCc2ccc(OC)cc2)cc1	-42	9	-43	28*	9	12
CCOC(=O)c1sc(NC(=O)c2cc3n(n2)C(C(F)(F)F)CC(c2ccccc2)N3)c(C(=O)OCC)c1C (configuration not stated)	-28	3	-30	0	·	·
c1ccc2c(NC3CCCC3)nnc(NC3CCCC3)c2c1	-2	12	-1	23*	1	35*
CCN(CC)CC(=O)Nc1sc2c(c1C(=O)c1ccccc1OC)CCC2	11	·	16	23*	13	2
COc1ccc(Cl)cc1NC(=O)c1ccco1	-19	3	-6	1	·	·
CN(CCC#N)C(=S)Nc1ccc(Oc2ccccc2)cc1	30	3	18	0	·	·
COc1ccccc1NC(=O)c1oc2ccc(C)cc2c1C	-17	12	-41	22*	7	16
CCC(CC)=NNC(=O)c1ccccc1OCc1ccc(F)cc1	-35	6	-66	21*	4	7
OC(COc1ccc(OCc2ccccc2)cc1)CN1CCOCC1 (configuration not stated)	8	2	-5	1	·	·
CC(/C=C/c1ccc(C)o1)=C\C(=O)O	6	8	-4	22*	4	6
COCC(=O)Nc1ccc(Br)cc1C	-4	·	2	4	·	·
COc1ccc2c(c1)/C(=N/OC(=O)c1cccs1)CCC2	-7	·	-15	11	·	·
CC(=O)NC(Cc1cccc(F)c1)C(=O)NC1CCN(c2nnnn2-c2ccccc2)CC1 (configuration not stated)	5	·	10	1	·	·
C=CCSc1nnc(-c2cc3c(s2)-c2ccccc2CC3)o1	-28	7	-38	21*	9	5
O=S(=O)(NCc1ccccc1)c1ccc(S(=O)(=O)N(Cc2ccccn2)Cc2ccco2)cc1	-1	4	-6	9	·	·
SMILES	NPY-Y2 PAM-ag	NPY Y2 blocker	NPY-Y1 PAM-ag	NPY Y1 blocker	NPY-Y1 ant conf	NPY-Y2 antag ct
NC1=NC(=O)/C(=C/c2ccccc2OS(=O)(=O)c2ccc3ccccc3c2)S1	18	-1	24	-3	·	·
CC1=C(C(=O)Nc2ccccn2)C(c2cn(C)nc2C)C2=C(CCCC2=O)N1 (configuration not stated)	7	·	-4	-4	·	·
Cc1ccc(/C=C/c2nnc(-c3cccc(C)c3)o2)cc1	3	4	-9	9	·	·
CCOC(=O)N1CCN(CC(=O)Nc2ccc(Oc3ccccc3)cc2)CC1	4	2	9	3	·	·
S=c1nc(-c2csc3c2CCCC3)[nH][nH]1	-17	·	12	5	·	·
CC(NC(=O)Cn1c(NCCO)nc2ccccc21)C1CC2CCC1C2 (configuration not stated)	-12	·	-39	40*	25*	12
O=c1[nH]c(CN2CCCCC2)nc2c1C1(CCCC1)Cc1ccccc1-2	1	2	1	4	·	·
O=C(Nc1ccc2nc(-c3ccc(Br)o3)[nH]c2c1)c1cccs1	-19	6	-14	21*	2	8
CN(C)S(=O)(=O)c1ccc(S(=O)(=O)NC2CCOC(C)(C)C2)cc1 (configuration not stated)	3	4	-3	1	·	·
COc1ccc(/C=N/NC(=O)c2ccccc2OCc2ccccc2)c(OC)c1	-64	·	-41	25*	7	15
O=S(=O)(NCc1ccc2c(c1)OCO2)c1ccc2c(c1)oc1ccccc12	-9	8	-30	22*	17	19*
COc1ccc(C2CC(c3ccc4ccccc4c3)=NN2C(=O)CNC2CCCCC2)cc1 (configuration not stated)	15	·	5	30*	37*	33*
NC(=O)NC(=O)COC(=O)c1ccccc1OCc1ccc(F)cc1	0	·	15	·	·	·
O=c1cc(CSc2nnnn2-c2ccccc2)[nH]c2[nH]n(-c3ccccc3)c(=O)c12	-7	2	3	7	·	·
Cc1ccc(S(=O)(=O)C2(C(=O)N3CCCCC3C)CC2)cc1 (configuration not stated)	12	2	-25	2	·	·
CN(C)c1ccnc(Oc2ccccc2)c1C#N	18	-1	-13	3	·	·
Nc1nn(-c2ccccc2)nc1C(=O)OCc1ccccc1F	-15	·	-27	30*	8	7
Cc1c(C(c2cc3c(cc2Br)OCO3)c2c(C)n(C)n(-c3ccccc3)c2=O)c(=O)n(-c2ccccc2)n1C	-15	6	13	29*	3	8
O=C(NCc1ccccc1)c1ccc(CN(c2ccccn2)S(=O)(=O)c2ccccc2)cc1	19	-1	4	-5	·	·
Cc1onc(-c2ccccc2)c1NC(=O)Nc1c(-c2ccccc2)noc1C	5	·	13	30*	7	2
CC1(C)C([N+](=O)[O-])C(c2ccc(F)cc2)NC(c2ccc(F)cc2)C1[N+](=O)[O-] (configuration not stated)	-14	·	-9	·	·	·
Cn1ccnc1C1CCCCN1Cc1nc(-c2ccc3c(c2)OCO3)no1 (configuration not stated)	-18	·	-21	42*	27*	10
Cc1ccc(-c2csc(N(CCc3ccccc3)C(=O)COc3ccccc3)n2)cc1	-6	1	-16	-1	·	·
O=C(COc1ccccc1)N(CCc1ccccc1)c1nc(-c2ccc(F)cc2)cs1	-32	8	-45	37*	13	19*
C=CCC1CCCC(=O)N2CC[C@H](O)C12 (some centres not stated)	0	0	-16	-4	·	·
